According to ChEMBL document CHEMBL4321823, “Benzyl Phenylsemicarbazides: A Chemistry-Driven Approach Leading to G Protein-Biased Dopamine D4 Receptor Agonists with High Subtype Selectivity” (J Med Chem, 2019):

Legend:
[1] = biological target: Kappa-type opioid receptor (Homo sapiens, UniProt P41145); assay: Displacement of [3H] diprenorphine from kappa opioid receptor (unknown origin)
In short: (§1)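 Radioligand competition binding; Ki given as mean ± SD from two individual experiments, each run in triplicate.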

Homo sapiens [2] = organism: Homo sapiens; assay: Selectivity index, ratio of Ki for displacement of [3H] Spiperone from human D3 receptor expressed in CHO cells to Ki for displacement of [3H] Spiperone from human D4.4 receptor expressed in CHO cells; format: cell-based
In short: (§2)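 Competition binding against [3H]spiperone on membranes of CHO cells stably expressing cloned human D2L, D2S, D3 or D4.4 receptors. Ki from monophasic curve fits; mean ± SEM of three to seven experiments, each in triplicate. Selectivity calculated as Ki(D2L, D2S or D3) divided by Ki(D4.4).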

[3] = biological target: T1, Alpha-1A adrenergic receptor (Homo sapiens, UniProt P35348); assay: Displacement of [3H] prazosin from alpha1A adrenergic receptor (unknown origin)
T1 sequence (P35348 whole entry): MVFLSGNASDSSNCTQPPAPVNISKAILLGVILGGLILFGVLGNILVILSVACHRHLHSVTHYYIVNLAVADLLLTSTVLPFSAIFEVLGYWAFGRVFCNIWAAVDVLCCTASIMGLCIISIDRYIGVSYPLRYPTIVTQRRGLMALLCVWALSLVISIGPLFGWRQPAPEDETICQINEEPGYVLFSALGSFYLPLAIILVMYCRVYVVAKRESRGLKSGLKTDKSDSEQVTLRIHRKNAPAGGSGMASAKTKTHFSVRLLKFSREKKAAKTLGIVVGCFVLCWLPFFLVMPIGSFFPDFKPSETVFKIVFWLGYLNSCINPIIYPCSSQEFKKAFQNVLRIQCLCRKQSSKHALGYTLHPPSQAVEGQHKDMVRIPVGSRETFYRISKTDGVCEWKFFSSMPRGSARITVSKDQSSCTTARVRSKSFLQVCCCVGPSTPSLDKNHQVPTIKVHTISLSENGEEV

[4] = biological target: T2, 5-hydroxytryptamine receptor 1A (Homo sapiens, UniProt P08908); assay: Displacement of [3H] WAY100635 from 5HT1A receptor (unknown origin); in short: as §1
T2 sequence (P08908 whole entry): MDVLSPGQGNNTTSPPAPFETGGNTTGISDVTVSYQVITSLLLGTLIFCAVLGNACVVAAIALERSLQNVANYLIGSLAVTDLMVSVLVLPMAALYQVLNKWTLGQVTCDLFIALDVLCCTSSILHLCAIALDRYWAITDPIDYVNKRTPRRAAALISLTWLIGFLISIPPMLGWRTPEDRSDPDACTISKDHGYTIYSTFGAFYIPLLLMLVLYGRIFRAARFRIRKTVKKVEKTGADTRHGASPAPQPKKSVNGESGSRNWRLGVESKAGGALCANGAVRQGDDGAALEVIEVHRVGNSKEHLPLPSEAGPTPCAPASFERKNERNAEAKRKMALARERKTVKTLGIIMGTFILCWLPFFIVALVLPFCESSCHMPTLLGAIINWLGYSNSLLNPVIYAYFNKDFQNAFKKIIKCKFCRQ

[5] = biological target: Beta-1 adrenergic receptor (Homo sapiens, UniProt P08588); assay: Displacement of [3H] CGP12177 from beta1 adrenergic receptor (unknown origin)
D(4) dopamine receptor [6] = biological target: T3, D(4) dopamine receptor (Homo sapiens, UniProt P21917); format: cell-based, HEK293
T3 sequence (P21917 whole entry): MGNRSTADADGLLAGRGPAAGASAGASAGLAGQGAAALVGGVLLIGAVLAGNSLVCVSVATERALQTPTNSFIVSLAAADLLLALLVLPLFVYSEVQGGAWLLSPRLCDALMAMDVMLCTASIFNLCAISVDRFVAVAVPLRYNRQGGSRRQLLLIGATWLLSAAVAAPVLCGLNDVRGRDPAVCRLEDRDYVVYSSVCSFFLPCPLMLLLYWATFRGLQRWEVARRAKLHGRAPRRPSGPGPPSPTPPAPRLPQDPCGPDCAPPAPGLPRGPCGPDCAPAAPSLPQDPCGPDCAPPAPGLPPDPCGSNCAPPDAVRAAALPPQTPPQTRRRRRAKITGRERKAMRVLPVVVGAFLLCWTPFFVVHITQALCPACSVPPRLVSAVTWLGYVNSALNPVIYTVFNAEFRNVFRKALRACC

D(4) dopamine receptor [7] = biological target: T3, D(4) dopamine receptor; assay: Agonist activity at human D4 receptor expressed in HEK293T cells co-expressing G-alphaqi assessed as accumulation of inositol monophosphate using d2-labelled IP1 conjugate incubated for 90 mins by HTRF assay; format: functional, cell-based
D(4) dopamine receptor [8] = biological target: T3, D(4) dopamine receptor; assay: Displacement of [3H] Spiperone from human D4.4 receptor expressed in CHO cells by competitive radioligand binding assay; format: cell-based
D(4) dopamine receptor [9] = biological target: T3, D(4) dopamine receptor; assay: Antagonist activity at […] D4 receptor (unknown origin) expressed in HEK293 cells co-expressing beta-arrestin2 assessed as inhibition of quinpirole-induced beta-arrestin2 recruitment preincubated for 30 mins followed by quinpirole addition and further incubated for 6 hrs by Path-Hunter assay; format: cell-based
D(2) dopamine receptor = D(2) dopamine receptor (Homo sapiens, UniProt P14416); assay: Displacement of [3H] Spiperone from human D2L receptor expressed in CHO cells by competitive radioligand binding assay; format: cell-based
Homo sapiens [10] = organism: Homo sapiens; assay: Selectivity index, ratio of Ki for displacement of [3H] Spiperone from human D2L receptor expressed in CHO cells to Ki for displacement of [3H] Spiperone from human D4.4 receptor expressed in CHO cells; format: cell-based; in short: as §2

Chain of D(2) dopamine receptor (P14416 whole entry): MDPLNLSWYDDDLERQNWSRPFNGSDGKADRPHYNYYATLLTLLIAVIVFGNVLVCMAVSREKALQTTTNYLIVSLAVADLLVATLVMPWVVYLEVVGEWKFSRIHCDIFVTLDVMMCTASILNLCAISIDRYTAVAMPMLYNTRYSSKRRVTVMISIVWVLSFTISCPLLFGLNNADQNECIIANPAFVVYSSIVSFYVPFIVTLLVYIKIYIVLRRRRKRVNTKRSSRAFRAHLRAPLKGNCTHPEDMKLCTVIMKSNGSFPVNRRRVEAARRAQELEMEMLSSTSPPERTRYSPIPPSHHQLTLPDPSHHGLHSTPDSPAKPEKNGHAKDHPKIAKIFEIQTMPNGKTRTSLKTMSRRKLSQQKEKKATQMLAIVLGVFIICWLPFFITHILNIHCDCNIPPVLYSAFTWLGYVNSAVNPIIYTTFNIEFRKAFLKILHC
Chain of Beta-1 adrenergic receptor (P08588 whole entry): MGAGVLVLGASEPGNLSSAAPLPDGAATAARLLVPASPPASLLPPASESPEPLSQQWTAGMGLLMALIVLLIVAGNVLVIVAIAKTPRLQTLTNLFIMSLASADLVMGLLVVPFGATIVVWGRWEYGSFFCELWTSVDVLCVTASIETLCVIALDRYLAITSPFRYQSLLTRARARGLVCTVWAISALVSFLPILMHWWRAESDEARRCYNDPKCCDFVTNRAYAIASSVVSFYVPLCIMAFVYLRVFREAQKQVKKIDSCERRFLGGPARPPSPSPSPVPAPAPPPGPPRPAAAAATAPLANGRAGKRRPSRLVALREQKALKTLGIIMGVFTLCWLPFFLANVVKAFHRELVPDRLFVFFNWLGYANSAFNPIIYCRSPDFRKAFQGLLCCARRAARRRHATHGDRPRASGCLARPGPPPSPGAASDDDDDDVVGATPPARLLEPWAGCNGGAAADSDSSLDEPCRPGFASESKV
Chain of Kappa-type opioid receptor (P41145 whole entry): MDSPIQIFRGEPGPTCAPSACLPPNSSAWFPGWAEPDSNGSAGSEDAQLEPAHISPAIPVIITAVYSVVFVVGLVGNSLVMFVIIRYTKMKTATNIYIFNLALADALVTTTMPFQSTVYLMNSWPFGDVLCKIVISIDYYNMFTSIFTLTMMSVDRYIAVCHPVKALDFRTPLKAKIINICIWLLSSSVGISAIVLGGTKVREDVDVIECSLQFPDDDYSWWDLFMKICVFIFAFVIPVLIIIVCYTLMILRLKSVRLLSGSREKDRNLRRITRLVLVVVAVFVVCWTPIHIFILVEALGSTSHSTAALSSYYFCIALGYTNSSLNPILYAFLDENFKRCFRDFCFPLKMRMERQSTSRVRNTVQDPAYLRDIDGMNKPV

Ki [1]: 4300 nM
Ki [3]: 1.6 nM
Ki [4]: 34 nM
Ki [5]: > 50000 nM
EC50 (D(4) dopamine receptor [6]): 500 nM
EC50 (D(4) dopamine receptor [7]): 41 nM
Ki (D(4) dopamine receptor [8]): 0.55 nM
IC50 (D(4) dopamine receptor [9]): 620 nM
Ki (D(2) dopamine receptor): 140 nM
Structure (SMILES): COc1ccccc1N1CCN(CCCNC(=O)NN(Cc2ccc(F)cc2)c2ccccc2)CC1
Ratio Ki (Homo sapiens [2]): 560
Ratio Ki (Homo sapiens [10]): 250
